Compound activity as filed in PubChem BioAssay.
CDK5 p35 inh – inhibitors of human CDK5/p35 kinase, primary screen, biochemical, single concentration. AID 488839, 2010. Recombinant CDK5/p35, ADP-Glo luminescence, 60 min. inhibition, % at 10 µM. actives 0.01% (n = 330,000). Cyclin-dependent kinase 5 (Homo sapiens) + Cyclin-dependent kinase 5 activator 1 (Homo …;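 active means highest replicate inhibition of at least 50% and at least 75% of replicates reaching 50%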;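 further: plate controls were DMSO neutral control for no effect and GW8510 at 10 µM for full effect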
Env fusion inh – inhibitors of HIV-1 Env-driven cell-cell fusion, primary screen, HeLa-JRFL effector, CEM21 target cells, luciferase | actives 1.1% (n = 360,000) | AID 651610, 2012 | inhibition, % at 12.3 µM;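 active means mean replicate inhibition score of at least 50 and every replicate individually at or above 50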;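 further: 0% = plate neutral controls and 100% = maraviroc near 300 nM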
Cneo AK release – Cryptococcus neoformans cell lysis inducers, primary screen, AK release luminescence, single concentration | lysis activity, % at 15 µM | actives 0.2% (n = 360,000) | C. neoformans lysis, adenylate kinase release luminescence, 4 h; normalised: neutral wells 0, clomiphene wells 100;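 active means mean lysis activity across replicates of at least 80%, whatever share of replicates individually reach that level; inactive means mean lysis activity below 80%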
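Assay system: C. neoformans cells. Amount: yeast cell density of 5 × 10^6 cells/mL. Technique: AK luminescence. Buffer or medium: YPD. Times: static 4 h at 37 °C with compound, 1 h detection. Dosing: single-point compound dose. Read-out: lysis from increased AK signal.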
INS-1E GSIS act – GLuc luminescence reporter in INS-1E cells, primary screen for activators of glucose-dependent secretion of insulin; INS-1E GLuc reporter insulin secretion, 2-3 h; activation, % at 16.6 µM; actives 0.61% (n = 370,000); AID 743287, 2014;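 active means lowest replicate activation of at least 40%, so every replicate reaches that level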;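 further: 0% = median of neutral control wells and 100% = median of IBMX positive control wells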
PAX8 reporter – inhibitors of PAX8-driven TPO luciferase reporter, primary screen, RMG-I cells, single concentration | AID 652154, 2013 | actives 1.2% (n = 360,000) | inhibition, % at 12.6 µM | SteadyGlo, 24 h;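 active means mean replicate inhibition at least 60% with every replicate also reaching 60%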;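 further: luciferase light reporting Pax8 driven TPO promoter activity; plate controls were median of neutral control wells for no effect and mitoxantrone controls for full effect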
dFosB act – activators of delta FosB homodimer, primary screen, biochemical, fluorescence polarization, TAMRA-CDK5 oligo, single point. Protein FosB (Mus musculus), P13346. purified delta FosB; percent of positive-control signal above neutral wells. activation, % at 25 µM. actives 0.99% (n = 340,000). AID 493131, 2011;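 active means mean activation above about 17%, with every replicate also reaching it, limit read from the data, passing the limit was not always enough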
Target sequence (P13346 whole entry, looked up): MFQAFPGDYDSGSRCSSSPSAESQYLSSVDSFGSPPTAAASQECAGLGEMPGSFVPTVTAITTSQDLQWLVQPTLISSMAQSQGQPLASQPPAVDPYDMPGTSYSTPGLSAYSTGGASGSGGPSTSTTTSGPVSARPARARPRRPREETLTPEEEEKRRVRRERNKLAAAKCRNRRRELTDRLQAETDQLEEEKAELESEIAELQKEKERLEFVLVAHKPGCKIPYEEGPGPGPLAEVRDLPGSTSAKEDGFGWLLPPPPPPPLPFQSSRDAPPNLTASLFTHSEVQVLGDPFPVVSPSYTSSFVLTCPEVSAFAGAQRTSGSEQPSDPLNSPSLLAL
The depositor's hits bear a star; i = inactive; ? = inconclusive; / = no result shown; [ ] = another dose, or the depositor's remark. A selection: hits, their analogues and other compounds. The true share with any hit is near 2.9%.

SMILES | CDK5 p35 inh | Env fusion inh | Cneo AK release | INS-1E GSIS act | PAX8 reporter | dFosB act
Cc1ccc(S(=O)(=O)c2ccc([N+](=O)[O-])cn2)cc1 | -2 | -349 | 0 | 45* | 111* | 2
COc1ccc(CC(N)c2csc(NC(=O)Nc3cccc(C(F)(F)F)c3)n2)cc1 (configuration not stated) | / | ? | 0 | -49 | -3 | /
COCCNC(=O)C[C@H]1C[C@@H]2c3cc(NC(=O)CN(C)C)ccc3O[C@@H]2[C@@H](CO)O1 | / | 18[16.7 µM] | 52 | 19 | 6 | /
Cc1cccc(OCC(=O)Nc2nonc2NC(=O)COc2cccc(C)c2)c1 | 0 | -57 | 2 | / | / | 10
CC(C)NC(=O)N(C)C[C@@H]1Oc2ccc(NC(=O)Nc3cccc4ccccc34)cc2CC(=O)N([C@@H](C)CO)C[C@@H]1C | / | 1[16.7 µM] | 3 | -2 | 34 | /
C[C@H]1CN([C@@H](C)CO)C(=O)Cc2cc(NS(=O)(=O)c3cn(C)cn3)ccc2O[C@H]1CN(C)S(=O)(=O)c1cccs1 | / | -10[16.7 µM] | 0 | -2 | -12 | /
C[C@@H]1CN([C@@H](C)CO)C(=O)c2cc(NC(=O)Nc3ccccc3)ccc2O[C@@H](C)CCCCO[C@@H]1CN(C)Cc1ccc(C(F)(F)F)cc1 | / | -11[16.7 µM] | 1 | 4 | 74* | /
COc1ccc(-c2cc(C(=O)NNC(=S)NC(=O)c3c(-c4ccccc4)noc3C)[nH]n2)cc1 | 0 | 69* | / | -3 | -16 | 3
CC1CCN(Cc2c(C(=O)N/N=C/c3cc(Br)ccc3O)nnn2-c2nonc2N)CC1 | 0 | 60* | 1 | 1 | ? | 134*
C[C@@H]1CN([C@@H](C)CO)S(=O)(=O)c2ccc(-c3ccc(F)cc3)cc2O[C@H]1CN(C)C(=O)C1CCCCC1 | / | 67*[16.7 µM] | 0 | -14 | / | /
O=C(c1ccccc1)N1C[C@@H]2[C@H](c3ccccc31)[C@H](CO)N2Cc1ccccc1F | / | / | -5 | 5 | 15 | /
Cc1ccc(S(=O)(=O)Nc2ccc3c(c2)C(=O)N([C@H](C)CO)C[C@H](C)[C@@H](CN(C)C(=O)CCC(F)(F)F)OCCCC[C@H](C)O3)cc1 | / | -158[16.7 µM] | 55 | -13 | -7 | /
CSc1nc(Cl)cc(N2CCOCC2)n1 | -1 | -36 | / | 53* | -25 | 2
O=C(N/N=C(\c1ccccc1)c1ccccn1)c1ccccc1Cl | -2 | 35 | -4 | 9 | 72* | -7
CC(C)NC(=O)N(C)C[C@@H]1OCCCC[C@@H](C)Oc2ccc(NC(=O)C3CCCCC3)cc2C(=O)N([C@@H](C)CO)C[C@H]1C | / | 5[16.7 µM] | / | -2 | 13 | /
CCN(C[C@H]1N[C@@](CC)(C(=O)OC)[C@H]2C(=O)N(Cc3ccccc3)C(=O)[C@@H]12)C(=O)Nc1ccc(Cl)cc1 | -1 | 86* | -2 | -30 | -8 | -5
COc1cccc(C2=Nc3cccc4cccc(c34)N2)c1 | 3 | -19 | 0 | 4 | 13 | 8
C[C@@H]1CN([C@H](C)CO)C(=O)c2c(c3ccccc3n2C)-c2ccccc2CO[C@H]1CN(C)S(=O)(=O)c1ccc(Cl)cc1 | / | / | 107* | 8 | / | /
COc1ccc(S(=O)(=O)N(C)C[C@@H]2OCCCC[C@H](C)Oc3ccc(NS(=O)(=O)c4ccccc4)cc3C(=O)N([C@H](C)CO)C[C@H]2C)cc1 | / | -44[16.7 µM] | -1 | -14 | 76* | /
COc1cc(CNCc2ccncc2)cc(Br)c1OCc1ccccc1F | 0 | 67* | 0 | / | / | -5
COc1ccc(NC(=O)N(C)C[C@@H]2Oc3ccc(NC(=O)NC(C)C)cc3C(=O)N([C@@H](C)CO)C[C@@H]2C)cc1 | / | / | 0 | 0 | 15 | /
CCCNC(=O)N(C)C[C@@H]1Oc2ncc(C#CC(C)C)cc2C(=O)N([C@H](C)CO)C[C@@H]1C | / | -9[16.7 µM] | -3 | -7 | -3 | /
COc1ccc(NC(=O)Nc2ccc3c(c2)[C@@H]2C[C@@H](CC(=O)N4CCCCC4)O[C@H](CO)[C@@H]2O3)cc1 | / | / | -53 | -8 | 5 | /
C[C@@H]1CCCCO[C@H](CN(C)Cc2ccncc2)[C@H](C)CN([C@H](C)CO)C(=O)c2cc(NC(=O)Nc3ccc(C(F)(F)F)cc3)ccc2O1 | / | 20[16.7 µM] | -2 | -16 | 95* | /
C[C@@H]1CN([C@H](C)CO)C(=O)c2cc(NS(=O)(=O)c3ccc(F)cc3)ccc2O[C@@H](C)CCCCO[C@H]1CN(C)Cc1ccc(C(F)(F)F)cc1 | / | 7[16.7 µM] | 8 | -19 | 114* | /
SMILES | CDK5 p35 inh | Env fusion inh | Cneo AK release | INS-1E GSIS act | PAX8 reporter | dFosB act
COCC(=O)NC[C@@H]1[C@H](c2ccccc2)[C@H](CO)N1C(=O)c1ccccc1 | / | / | -1 | -7 | -9 | /
CCS(=O)(=O)Nc1ccc(-c2nnc(SCC(=O)c3cccc(OC)c3)o2)cc1 | 1 | / | 0 | / | / | -3
Cc1ccc(S(=O)(=O)N(C)C[C@H]2OCCCC[C@@H](C)Oc3ccc(N(C)C)cc3C(=O)N([C@@H](C)CO)C[C@@H]2C)cc1 | / | -60[16.7 µM] | 0 | -1 | 42 | /
FC(F)(Cl)c1nnc2ccc(Cl)nn12 | -2 | 9 | / | 9 | 74* | -4
CCS(=O)(=O)N1CC2(CN(Cc3ccccc3OC)[C@H](CO)c3c2c2ccc(OC)cc2n3C)C1 | / | / | / | -12 | / | /
Clc1ccc(Cn2ncc3c(N4CCN(c5ccccc5)CC4)ncnc32)cc1 | / | 36 | 0 | -18 | 102* | /
O=C(C[C@@H]1C=C[C@@H](NC(=O)Cc2cccnc2)[C@@H](CO)O1)Nc1ccc(-c2ccccc2)cc1 | / | / | / | -2 | -1 | /
CC(=O)c1cccc(NC(=S)NC2CCCCCCC2)c1 | 1 | / | 129* | -27 | / | -9
COc1ccc2c3c(n(C)c2c1)[C@H](CO)N(Cc1ccccc1)CC31CCN(S(=O)(=O)c2ccc(C)cc2)CC1 | / | / | / | -19 | 84* | /
C[C@H](CO)N1C[C@H](C)[C@@H](CN(C)C(=O)c2ccc3c(c2)OCO3)Oc2cc(C#Cc3ccccc3F)ccc2S1(=O)=O | / | 11[16.7 µM] | -5 | -29 | 79* | /
CCCC(=O)NC(c1ccc(Cl)cc1Cl)c1ccc2cccnc2c1O (configuration not stated) | 0 | -389 | 1 | -10 | 80* | -1
COc1cccc(N/C=C/c2onc(C)c2[N+](=O)[O-])c1 | -2 | -73 | 0 | 52* | -107 | -2
